Data taken from PubChem BioAssay AID493046 (Johns Hopkins Ion Channel Center, 2011).

Biological target: Potassium voltage-gated channel subfamily KQT member 5 (Homo sapiens) (UniProt Q9NR82)
Experiment: KCNQ5 channel potentiation by KCNQ2 openers, dose response, selectivity assay for KCNQ2 activator project, cell-based, thallium flux (AID 493046)
Details: CHO-K1 transfected KCNQ5, FluxOR thallium flux fluorescence; series mostly up to 30 µM; potentiation: at the top concentration;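 active means KCNQ5 potassium channel activity raised or lowered at any tested dose, with a dose response curve obtained; inactive means no effect at any dose, or no curve obtained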
Summary of the method: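 System: CHO-K1 cells transiently transfected with human KCNQ5 channel. Incubation: transfection 24 h before, dye 90 min, compound 20 min, room temperature. Detection: kinetic fluorescence of thallium flux with FluxOR dye. Read-out basis: Peak-to-minimum fluorescence over baseline, percent change versus vehicle. Benchmarks: vehicle controls as normalization reference.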

Potassium voltage-gated channel subfamily KQT member 5 (Homo sapiens), sequence (Q9NR82 whole entry, looked up): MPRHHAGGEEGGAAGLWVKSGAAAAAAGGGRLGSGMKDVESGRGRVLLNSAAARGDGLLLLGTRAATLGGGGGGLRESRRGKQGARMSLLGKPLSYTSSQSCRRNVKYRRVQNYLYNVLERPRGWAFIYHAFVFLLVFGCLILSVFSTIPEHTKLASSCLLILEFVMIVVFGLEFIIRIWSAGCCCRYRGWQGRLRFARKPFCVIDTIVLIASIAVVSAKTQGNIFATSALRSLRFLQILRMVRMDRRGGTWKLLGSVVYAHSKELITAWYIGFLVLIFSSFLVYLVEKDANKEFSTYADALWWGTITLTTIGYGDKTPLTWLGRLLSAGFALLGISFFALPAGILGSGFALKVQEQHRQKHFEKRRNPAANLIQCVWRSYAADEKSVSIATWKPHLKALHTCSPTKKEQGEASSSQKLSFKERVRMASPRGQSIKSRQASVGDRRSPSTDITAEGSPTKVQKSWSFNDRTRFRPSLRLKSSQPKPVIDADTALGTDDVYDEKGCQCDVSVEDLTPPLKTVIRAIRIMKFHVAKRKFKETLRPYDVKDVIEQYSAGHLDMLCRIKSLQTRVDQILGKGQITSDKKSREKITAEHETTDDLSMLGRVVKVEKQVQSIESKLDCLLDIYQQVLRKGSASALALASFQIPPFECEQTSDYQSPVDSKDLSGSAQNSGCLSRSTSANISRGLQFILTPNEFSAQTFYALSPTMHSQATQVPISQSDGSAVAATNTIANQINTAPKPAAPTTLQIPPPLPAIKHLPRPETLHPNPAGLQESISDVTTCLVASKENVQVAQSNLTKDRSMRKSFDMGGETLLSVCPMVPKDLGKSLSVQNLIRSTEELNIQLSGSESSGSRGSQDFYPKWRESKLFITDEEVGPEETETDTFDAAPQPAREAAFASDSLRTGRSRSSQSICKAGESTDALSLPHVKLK

potentiation, inactive:
Cc1cccc(C)c1NC(=O)C1CC2CCC1C2 (stereo not given) -7.45
Cc1ccc(C)c(NC(=O)C2CC3CCC2C3)c1 (stereo not given) 2.92
Cc1cc(C)c(NC(=O)CC(C)(C)C)c(Cl)c1 -7.36
CCCCC(=O)Nc1c(C)cc(C)cc1Cl -9.95
Cc1cc(C)c(NC(=O)C2CC3CCC2C3)c(C)c1 (stereo not given) -12.5
